Reference: ChEMBL document CHEMBL2321778, “GC-targeted C8-linked pyrrolobenzodiazepine-biaryl conjugates with femtomolar in vitro cytotoxicity and in vivo antitumor activity in mouse models” (J Med Chem, 2013)
Active and inactive are the calls of the source. No cut-off for these calls is given here.

Assays:
[1] = test system: A2780; assay: Cytotoxicity against human A2780 cells after 96 hrs by MTT assay; assay type: functional, cell-based; conditions: A2780, 96 h
Summary of the method: (§1)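 Adherent cells were grown at 37 °C in 5% CO2 in DMEM or MEM with 10% FBS, L-glutamine, nonessential amino acids and hydrocortisone, then seeded to 30–40% confluence. Compounds were dissolved in water at up to 100 μM, serially diluted tenfold and added for 96 h of continuous exposure. MTT absorbance was read at 570 nm, and IC50 was taken from dose–response analysis.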

[2] = Cytotoxicity against human primary CLL cells after 96 hrs by annexin V/propidium iodide staining-based FACS flow cytometric analysis; assay type: functional, cell-based
Summary of the method: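 Freshly isolated peripheral blood CLL cells at 1 × 10^6/mL were cultured in RPMI with penicillin, streptomycin and 10% FCS at 37 °C in 5% CO2. Serial dilutions of compound from DMSO stocks were added, with drug-free control cultures. Apoptosis was measured by annexin V/propidium iodide flow cytometry, in duplicate. LD50 came from sigmoidal curves of log concentration against percentage apoptosis.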

[3] = Binding affinity to AT-rich FAM-TATAAGATTTTCTTATA-TAMRA DNA (unknown origin) assessed as change in melting temperature at 1 uM by FRET assay
Summary of the method: (§2)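 Fam/Tamra-labelled hairpins, 400 nM in 50 mM potassium cacodylate pH 7.4, annealed at 85 °C for 5 min, cooled over 5 h, then mixed 1:1 with ligand diluted from DMSO stock; ligand 1 μM, 24 h incubation. Fluorescence (excitation 450−495, emission 515−545 nm) read every 0.5 °C from 30−100 °C; Tm from first-derivative maximum of smoothed curves, ΔTm versus blank.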

[4] = test system: A-431; assay: Cytotoxicity against human A431 cells after 96 hrs by MTT assay; assay type: functional, cell-based; conditions: A-431, 96 h; summary of the method: as §1
[5] = Binding affinity to AT-rich TATA-AGA-TTT-TCT-TATA DNA (unknown origin) after 5 mins by HPLC-MS analysis (reference value: 70 %)
[6] = test system: MDA-MB-231; assay: Cytotoxicity against human MDA-MB-231 cells after 96 hrs by MTT assay; assay type: functional, cell-based; conditions: MDA-MB-231, 96 h; summary of the method: as §1
[7] = Selectivity ratio of deltaTm for GC-rich FAM-GCGCAGATTTTCTGCGC-TAMRA DNA (unknown origin) to deltaTm for AT-rich FAM-TATAAGATTTTCTTATA-TAMRA DNA (unknown origin); summary of the method: as §2
[8] = test system: MIA PaCa-2; assay: Cytotoxicity against human MIAPaCa2 cells after 96 hrs by MTT assay; assay type: functional, cell-based; conditions: MIA PaCa-2, 96 h; summary of the method: as §1
[9] = test system: MCF7; assay: Cytotoxicity against human MCF7 cells after 96 hrs by MTT assay; assay type: functional, cell-based; conditions: MCF7, 96 h; summary of the method: as §1
[10] = Binding affinity to GC-rich FAM-GCGCAGATTTTCTGCGC-TAMRA DNA (unknown origin) assessed as change in melting temperature at 1 uM by FRET assay; summary of the method: as §2
[11] = test system: A549; assay: Cytotoxicity against human A549 cells after 96 hrs by MTT assay; assay type: functional, cell-based; conditions: A549, 96 h; summary of the method: as §1
[12] = Binding affinity to GC-rich GCGC-AGA-TTT-TCT-GCGC DNA (unknown origin) after 5 mins by HPLC-MS analysis (reference value: 12 %)
[13] = test system: WI-38; assay: Cytotoxicity against human WI38 cells after 96 hrs by MTT assay; assay type: cell-based; conditions: WI-38, 96 h; summary of the method: as §1
[14] = test system: Mus musculus; assay: Toxicity in Swiss Webster mouse assessed as weight loss at 400 ug/kg/day, ip; assay type: organism-based; conditions: in vivo, 0.4 mg/kg
[15] = Toxicity in ip dosed Swiss Webster mouse; assay type: organism-based; conditions: in vivo
[16] = test system: HeLa; assay: Downregulation of SMAD in human HeLa cells at 10 nM after 4 hrs relative to control; assay type: functional
Summary of the method: (§3)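 Nuclear extracts from 1 × 10^7 HeLa cells treated 4 h, plus untreated controls; 10 μg nuclear protein per sample run on a 48-transcription-factor activation profiling plate array per kit instructions.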

[17] = test system: MIA PaCa-2; assay: Inhibition of NFkappaB in human MIAPaCa2 cells xenografted in mouse assessed as downregulation of BCL2 by immunohistochemical staining relative to control; assay type: cell-based
Summary of the method: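 Sections of MIA PaCa-2 xenograft tumors from treated and untreated mice: peroxidase quenched with 0.3% H2O2/methanol 15 min, blocked in 3% goat serum/PBS 30 min, 2 μg/mL BCL2 antibody 1 h at room temperature, then HRP […] antibody 1 h; staining quantified against controls.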

[18] = test system: HeLa; assay: Downregulation of EGR in human HeLa cells at 10 nM after 4 hrs relative to control; assay type: functional; summary of the method: as §3
[19] = test system: HeLa; assay: Downregulation of NFAT in human HeLa cells at 10 nM after 4 hrs relative to control; assay type: functional; summary of the method: as §3
[20] = test system: HeLa; assay: Inhibition of NFkappaB activity in human HeLa cells at 10 nM after 4 hrs relative to control; assay type: cell-based; summary of the method: as §3
[21] = test system: MDA-MB-231; assay: Antitumor activity against human MDA-MB-231 cells xenografted in MF1 nude mouse at 300 ug/kg/day, iv administered for 5 consecutive days followed by 2 drug-free days repeated for 4 weeks measured up to 3 weeks after last dose; assay type: functional, organism-based
Summary of the method: (§4)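 MDA-MB-231 cells (5 × 10^6) implanted subcutaneously in flank of female MF1 nude mice (2−3 months, 20−25 g), passaged as ~1 mm3 tumor pieces; at ~0.06 cm3 (three weeks) split into groups of six. Agent in DMSO diluted in saline, tail-vein iv at 250 or 300 μg/kg/day, 5 days on/2 off for four weeks; untreated controls. Tumor volume (L×W×H×π/6) and body weight every 3−4 days.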

[22] = test system: CLL; assay: Inhibition of NFkappaB-mediated IkappaBalpha phosphorylation in human primary CLL cells at 0.1 nM after 24 hrs by Western blotting analysis; assay type: cell-based
Summary of the method: (§5)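 Primary CLL cells exposed 24 h, washed in PBS and lysed in HEPES-based buffer with NaF, iodoacetamide, NP40, PMSF, orthovanadate, protease and phosphatase inhibitors; Western blots probed for phosphorylated IκBα and p65, actin as loading control.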

[23] = test system: HeLa; assay: Downregulation of OCT4 in human HeLa cells at 10 nM after 4 hrs relative to control; assay type: functional; summary of the method: as §3
[24] = test system: MDA-MB-231; assay: Antitumor activity against human MDA-MB-231 cells xenografted in iv dosed MF1 nude mouse administered for 5 consecutive days followed by 2 drug-free days repeated for 4 weeks relative to control; assay type: functional, organism-based; summary of the method: as §4
[25] = test system: Mus musculus; assay: Toxicity in Swiss Webster mouse at 350 ug/kg/day, ip; assay type: organism-based; conditions: in vivo, 0.35 mg/kg
[26] = test system: CLL; assay: Inhibition of NFkappaB-mediated p65 phosphorylation in human primary CLL cells at 0.1 nM after 24 hrs by Western blotting analysis; assay type: cell-based; summary of the method: as §5
[27] = test system: Mus musculus; assay: Toxicity in MF1 nude mouse xenografted with human MDA-MB-231 cells at 250 to 300 ug/kg/day, iv; assay type: organism-based; conditions: in vivo
Summary of the method: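 Female MF1 nude mice (2–3 months old, 20–25 g) carried subcutaneous flank MDA-MB-231 xenografts. At about 0.06 cm3 the mice were split into groups of six: 250 or 300 μg/kg iv by tail vein, or untreated. Compound was dissolved in DMSO and diluted in saline, given daily for 5 days then 2 days off, over 4 weeks. Body weight and signs of toxicity (>20% weight loss) were checked every 3–4 days.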

[28] = test system: MIA PaCa-2; assay: Antitumor activity against human MIAPaCa2 cells xenografted in MF1 nude mouse at 300 ug/kg/day, iv administered for 5 consecutive days followed by 2 drug-free days repeated for 3 weeks relative to control; assay type: functional, organism-based
Summary of the method: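 MIA PaCa-2 cells (5 × 10^6) implanted subcutaneously in flank of female MF1 nude mice (2−3 months, 20−25 g); at ~0.06 cm3, groups of six. DMSO stock diluted in saline, given by tail-vein injection at 300 μg/kg/day, five days on, two off, for three weeks; vehicle controls. Tumors measured every 3−4 days by ellipsoid formula; mice weighed for toxicity.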

| SMILES | IC50 [1] | IC50 [2] | ΔTm [3] | IC50 [4] | IC50 [6] | Ratio [7] | IC50 [8] | IC50 [9] | ΔTm [10] | IC50 [11] | IC50 [13] | further results |
| --- | --- | --- | --- | --- | --- | --- | --- | --- | --- | --- | --- | --- |
| COC(=O)c1cc(-c2ccc(NC(=O)CCCOc3cc4c(cc3OC)C(=O)N3CCC[C@H]3C=N4)cc2)cn1C | 1.87 nM | 6.2 nM | 0.3 °C | 2.31 nM | 2.11 nM | 13 | 1.2 nM | 1.91 nM | 3.9 °C | 7.5 nM | 160 nM | Activity [5]: 3%; Activity [12]: 67% |
| COC(=O)c1cc(NC(=O)c2cc(-c3ccc(NC(=O)CCCOc4cc5c(cc4OC)C(=O)N4CCC[C@H]4C=N5)cc3)cn2C)cn1C | 0.96 nM | 2.1 nM | 2.1 °C | 4.6 nM | 2.7 nM | 1.48 | 0.34 nM | 1.7 nM | 3.1 °C | 0.019 nM | 426 nM |  |
| COC(=O)c1cc(NC(=O)c2cc(NC(=O)CCCOc3cc4c(cc3OC)C(=O)N3CCC[C@H]3C=N4)cn2C)cn1C | 0.57 nM | 1.3 nM | 7.4 °C | 0.55 nM | 0.12 nM | 0.15 | 2.4 nM | 0.32 nM | 1.1 °C | 6.1 nM | 41.3 nM | Activity [5]: 70%; Activity [12]: 12% |
| COC(=O)c1cc(-c2ccc(N)cc2)cn1C | > 20000 nM | > 20000 nM |  | > 20000 nM | > 20000 nM |  | > 20000 nM | > 20000 nM |  | > 20000 nM | > 20000 nM |  |
| COc1cc2c(cc1OCCCC(=O)O)N=C[C@@H]1CCCN1C2=O | 3760 nM | > 20000 nM | 0.4 °C | 1090 nM | 1670 nM | 0.5 | 1560 nM | 702 nM | 0.2 °C | 1500 nM | 4660 nM |  |
| COC(=O)c1nc(NC(=O)c2cc(NC(=O)c3cc(-c4ccc(NC(=O)CCCOc5cc6c(cc5OC)C(=O)N5CCC[C@H]5C=N6)cc4)cn3C)cn2C)cn1C | > 20000 nM | 0.037 nM | 3.4 °C | 0.064 nM | 0.015 nM | 1.7 | 0.25 nM | 0.075 nM | 5.8 °C | 0.45 nM | 65.6 nM |  |
| COC(=O)c1cc(NC(=O)c2cc(NC(=O)c3cc(-c4ccc(NC(=O)CCCOc5cc6c(cc5OC)C(=O)N5CCC[C@H]5C=N6)cc4)cn3C)cn2C)cn1C | 0.24 nM | 0.96 nM | 3.2 °C | 0.86 nM | 0.59 nM | 1.34 | 0.31 nM | 0.31 nM | 4.3 °C | 2.3 nM | 41.3 nM |  |
| COC(=O)c1cc(-c2ccc(NC(=O)c3cc(NC(=O)CCCOc4cc5c(cc4OC)C(=O)N4CCC[C@H]4C=N5)cn3C)cc2)cn1C | 0.013 nM | 0.098 nM | 5 °C |  | 6.5e-05 nM | 0.28 |  | 2e-05 nM | 1.4 °C | 0.056 nM | 474 nM | Activity [14]: Toxic; MTD [15]: 0.4 mg/kg/day |
| COC(=O)c1cc(-c2ccc(NC(=O)c3cc(-c4ccc(NC(=O)CCCOc5cc6c(cc5OC)C(=O)N5CCC[C@H]5C=N6)cc4)cn3C)cc2)cn1C | 0.56 nM | 4.7 nM | 0.8 °C | 2.91 nM | 0.46 nM | 3.6 | 0.35 nM | 0.9 nM | 3.6 °C | 0.54 nM | 159 nM |  |
| CCOC(=O)c1nc(NC(=O)c2cc(-c3ccc(NC(=O)CCCOc4cc5c(cc4OC)C(=O)N4CCC[C@H]4C=N5)cc3)cn2C)cn1C | 0.15 nM | 3 nM | 0.5 °C | 0.19 nM | 0.45 nM | 5.6 | 0.11 nM | 0.37 nM | 2.8 °C | 0.47 nM | 1240 nM |  |
| COC(=O)c1cc(-c2ccc(NC(=O)c3nc(NC(=O)CCCOc4cc5c(cc4OC)C(=O)N4CCC[C@H]4C=N5)cn3C)cc2)cn1C | 0.021 nM | 0.17 nM | 6 °C | 0.018 nM | 0.00018 nM | 1.03 |  | 2e-05 nM | 6.2 °C | 0.034 nM | 129 nM | Activity [16]: 30%; inhibition [17]: Active; MTD [15]: 0.4 mg/kg/day; Activity [18]: 30%; Activity [19]: 30%; inhibition [20]: 50%; Activity [21]: Active; inhibition [22]: Active; Activity [23]: 30%; Activity [24]: Dose-dependent effect; Activity [25]: Non-toxic; inhibition [26]: Active; Activity [27]: Non-toxic; Activity [28]: Active |
